Target: T1, Ribonuclease P protein component (Staphylococcus aureus, UniProt P0A0H5)
T1 sequence (P0A0H5 whole entry): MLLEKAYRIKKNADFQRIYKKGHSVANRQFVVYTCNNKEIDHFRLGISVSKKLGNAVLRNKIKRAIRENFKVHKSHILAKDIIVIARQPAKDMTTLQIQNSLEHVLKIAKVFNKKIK
Assay: Inhibition of Staphylococcus aureus RnpA-mediated mRNA degradation after 15 to 30 mins by ethidium bromide staining based agarose gel electrophoresis
Method in brief: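 Recombinant S. aureus RnpA protein of ≥97% purity was tested in vitro for inhibition of its mRNA degradation activity, following the procedure previously described.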

CC(C)c1ccc(OCC(=O)NNC(=S)NC(=O)c2ccno2)cc1
IC50: > 500 µM

Source: BindingDB's records for doi:10.1016/j.bmcl.2018.01.022 (Temple University, 2018)
